Assay results taken from ChEMBL document CHEMBL4706666, “Targeting Cysteine Located Outside the Active Site: An Effective Strategy for Covalent ALKi Design” (J Med Chem, 2021).
The source made the active and inactive calls. No cut-off for these calls is given here.

Key:
[1] = molecular target: T1, ALK tyrosine kinase receptor (Homo sapiens, UniProt Q9UM73); assay: Inhibition of N-terminal GST tagged human ALK cytoplasmic domain (1058 to 1620 residues) expressed in Sf21 cells at 20 nM incubated for 10 mins by mobility shift assay
Target sequence in this assay (Q9UM73 19-1620 limits assumed): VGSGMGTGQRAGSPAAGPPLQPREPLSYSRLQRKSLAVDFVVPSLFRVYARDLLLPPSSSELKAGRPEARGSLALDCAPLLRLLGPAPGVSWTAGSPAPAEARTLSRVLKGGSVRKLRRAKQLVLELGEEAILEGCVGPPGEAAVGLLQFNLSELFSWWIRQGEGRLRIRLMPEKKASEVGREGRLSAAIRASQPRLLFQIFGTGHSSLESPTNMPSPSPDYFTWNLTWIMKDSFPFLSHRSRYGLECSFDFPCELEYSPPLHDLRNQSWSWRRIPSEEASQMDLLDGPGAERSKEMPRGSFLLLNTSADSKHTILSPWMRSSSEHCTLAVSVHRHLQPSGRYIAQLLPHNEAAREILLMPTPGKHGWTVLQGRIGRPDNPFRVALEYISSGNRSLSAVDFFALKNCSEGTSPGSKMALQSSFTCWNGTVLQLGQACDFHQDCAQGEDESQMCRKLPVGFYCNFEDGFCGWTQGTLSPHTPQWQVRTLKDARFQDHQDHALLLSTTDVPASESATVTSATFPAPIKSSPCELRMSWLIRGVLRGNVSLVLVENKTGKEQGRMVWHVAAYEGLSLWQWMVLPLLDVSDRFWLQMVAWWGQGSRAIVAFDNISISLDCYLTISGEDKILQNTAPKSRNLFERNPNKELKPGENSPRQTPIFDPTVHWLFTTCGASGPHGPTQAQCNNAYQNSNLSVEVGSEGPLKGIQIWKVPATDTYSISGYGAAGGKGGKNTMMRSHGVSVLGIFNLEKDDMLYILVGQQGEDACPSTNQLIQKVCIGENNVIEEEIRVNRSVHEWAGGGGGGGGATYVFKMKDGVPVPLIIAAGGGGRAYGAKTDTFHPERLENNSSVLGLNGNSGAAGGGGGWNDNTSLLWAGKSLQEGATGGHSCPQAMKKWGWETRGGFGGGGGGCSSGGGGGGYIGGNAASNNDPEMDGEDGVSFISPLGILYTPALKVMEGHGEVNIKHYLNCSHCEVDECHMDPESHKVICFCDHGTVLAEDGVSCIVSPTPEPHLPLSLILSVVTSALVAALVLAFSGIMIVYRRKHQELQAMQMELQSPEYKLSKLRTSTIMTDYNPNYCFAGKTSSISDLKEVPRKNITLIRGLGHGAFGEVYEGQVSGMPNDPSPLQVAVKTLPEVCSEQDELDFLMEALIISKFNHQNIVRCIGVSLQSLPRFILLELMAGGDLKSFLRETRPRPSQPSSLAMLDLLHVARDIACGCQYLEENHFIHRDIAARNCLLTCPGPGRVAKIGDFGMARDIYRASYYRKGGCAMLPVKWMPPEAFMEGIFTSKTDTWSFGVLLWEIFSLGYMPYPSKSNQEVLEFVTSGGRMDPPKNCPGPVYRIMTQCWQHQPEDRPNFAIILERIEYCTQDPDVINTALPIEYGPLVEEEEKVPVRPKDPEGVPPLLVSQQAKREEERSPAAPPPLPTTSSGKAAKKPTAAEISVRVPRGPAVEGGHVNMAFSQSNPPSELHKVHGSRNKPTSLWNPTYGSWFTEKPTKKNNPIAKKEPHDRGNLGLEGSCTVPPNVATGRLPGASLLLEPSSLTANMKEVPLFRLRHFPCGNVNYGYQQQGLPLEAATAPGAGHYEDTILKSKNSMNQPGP

[2] = molecular target: T1, ALK tyrosine kinase receptor; assay: Inhibition of N-terminal GST tagged human ALK cytoplasmic domain (1058 to 1620 residues) expressed in Sf21 cells at 200 nM incubated for 10 mins by mobility shift assay
Target sequence in this assay (Q9UM73 19-1620 limits assumed): as above

[3] = tested on: L02; assay: Antiproliferative activity against human L02 cells assessed as reduction in cell viability at 5 uM incubated for 72 hrs by MTT assay relative to Ceritinib; assay type: cell-based; settings: l02, 72 h
Procedure, shortened: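 Normal human liver LO2 cells were grown at 37 °C, 5% CO₂ with 10% FBS and seeded at 2−5 × 10³ per well for 24 h. Compound was added at 5 μM for 72 h, followed by MTT for 1−4 h and absorbance read at 450 nm. Inhibition rate was taken from OD.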

[4] = tested on: NCI-H3122; assay: Antiproliferative activity against human NCI-H3122 cells assessed as reduction in cell viability incubated for 72 hrs by MTT assay; settings: NCI-H3122, 72 h
[5] = tested on: NCI-H3122; assay: Antitumor activity against human NCI-H3122 cells xenografted in Balb/c nude mouse assessed as tumor growth inhibition at 10 mg/kg/day, po and measured 15 days post treatment by vernier caliper method relative to control; assay type: functional; settings: 360 h, time 15 day, read-out: TGI
Procedure, shortened: (§1)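 Female BALB/c nude mice, 6−7 weeks old and 18−22 g, were implanted sc with 5 × 10⁶ exponential-phase H3122 cells in 0.1 mL serum- and antibiotic-free medium. At 150−200 mm³ they were randomized (6 per group) and dosed orally once daily at 10, 20 or 50 mg/kg in 10% NMP/90% PEG300, with a vehicle group. Body weight and caliper tumor volume (a × b²/2) were recorded every 3 days. TGI versus vehicle was determined after 15 days.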

[6] = Oral bioavailability in Sprague-Dawley rat at 10 mg/kg measured upto 24 hrs by LC-MS/MS analysis; assay type: ADME, organism-based; settings: in vivo
Procedure, shortened: (§2)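 Male SD rats (200−220 g, n = 3 per group) received 1 mg/kg iv in 5% DMA/10% Solutol HS 15/85% saline, or 10 mg/kg orally in 0.5% CMC-Na. Jugular-vein blood was drawn to 24 h, and plasma was kept at −80 °C. Plasma levels were quantified by LC−MS/MS (LLOQ 1 ng/mL), and parameters were derived by noncompartmental analysis.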

[7] = molecular target: T2, Receptor-type tyrosine-protein kinase FLT3 (Homo sapiens, UniProt P36888); assay: Inhibition of FLT3 (unknown origin)
T2 sequence (P36888 whole entry): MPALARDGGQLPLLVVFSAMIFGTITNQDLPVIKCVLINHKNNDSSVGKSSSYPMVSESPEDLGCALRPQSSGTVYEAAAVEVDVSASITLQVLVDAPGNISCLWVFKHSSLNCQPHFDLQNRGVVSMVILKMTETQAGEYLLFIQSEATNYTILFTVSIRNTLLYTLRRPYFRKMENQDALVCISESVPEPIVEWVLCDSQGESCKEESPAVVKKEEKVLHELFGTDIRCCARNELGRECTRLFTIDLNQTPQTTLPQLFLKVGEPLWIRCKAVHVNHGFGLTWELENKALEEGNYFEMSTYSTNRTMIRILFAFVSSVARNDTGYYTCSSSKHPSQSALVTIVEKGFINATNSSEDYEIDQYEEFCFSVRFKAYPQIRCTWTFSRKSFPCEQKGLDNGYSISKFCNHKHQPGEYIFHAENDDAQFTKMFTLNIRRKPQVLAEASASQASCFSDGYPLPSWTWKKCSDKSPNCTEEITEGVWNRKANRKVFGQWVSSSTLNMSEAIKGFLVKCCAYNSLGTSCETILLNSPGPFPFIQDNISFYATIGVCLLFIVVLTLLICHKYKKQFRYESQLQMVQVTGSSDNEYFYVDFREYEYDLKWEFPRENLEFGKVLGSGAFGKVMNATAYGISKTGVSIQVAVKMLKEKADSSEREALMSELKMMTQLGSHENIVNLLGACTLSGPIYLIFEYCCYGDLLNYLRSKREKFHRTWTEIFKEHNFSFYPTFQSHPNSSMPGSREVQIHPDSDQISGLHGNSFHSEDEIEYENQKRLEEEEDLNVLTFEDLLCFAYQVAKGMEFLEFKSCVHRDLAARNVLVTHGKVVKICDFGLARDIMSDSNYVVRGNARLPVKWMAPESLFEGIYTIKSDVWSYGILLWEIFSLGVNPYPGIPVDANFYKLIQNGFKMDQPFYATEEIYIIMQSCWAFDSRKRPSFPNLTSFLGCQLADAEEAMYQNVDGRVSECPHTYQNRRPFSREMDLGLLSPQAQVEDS

[8] = molecular target: T1, ALK tyrosine kinase receptor; assay: Inhibition of ALK in human NCI-H3122 cells assessed as downregulation of STAT3 phosphorylation levels at 10 to 500 nM incubated for 24 hrs by western blot analysis; assay type: cell-based; settings: dose 10-500 nM
Procedure, shortened: (§3)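 H3122 cells were exposed for 24 h at 37 °C to 0, 10, 50, 200 or 500 nM, then lysed in RIPA buffer with protease/phosphatase inhibitors and 1 mM PMSF. Protein was BCA-normalized and run on SDS−PAGE to PVDF. Primary antibodies were applied overnight at 4 °C in 5% BSA/TBST, then HRP secondary (1/5000, 1 h). Detection was by chemiluminescence.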
Target sequence in this assay (Q9UM73 19-1620 limits assumed): as the sequence (Q9UM73 19-1620 limits assumed) above

[9] = Cmax in Sprague-Dawley rat at […] measured upto 24 hrs by LC-MS/MS analysis; assay type: ADME, organism-based; parameters: route intravenous, dose 1 mg/kg, time <=24; settings: in vivo
[10] = molecular target: Fibroblast growth factor receptor 2 (Homo sapiens, UniProt P21802); assay: Inhibition of FGFR2 (unknown origin)
[11] = AUC (0 to infinity) in Sprague-Dawley rat at 10 mg/kg, po measured upto 24 hrs by LC-MS/MS analysis; assay type: ADME, organism-based; parameters: route oral, dose 10 mg/kg, time <=24; settings: in vivo; procedure, shortened: as §2
[12] = Clearance in Sprague-Dawley rat at 1 mg/kg, iv measured upto 24 hrs by LC-MS/MS analysis; assay type: ADME, organism-based; settings: in vivo; procedure, shortened: as §2
[13] = Tmax in Sprague-Dawley rat at […] measured upto 24 hrs by LC-MS/MS analysis; assay type: ADME, organism-based; settings: in vivo
[14] = molecular target: T1, ALK tyrosine kinase receptor; assay: Inhibition of ALK in human NCI-H3122 cells assessed as decrease in phosphorylation of AKT at 10 to 500 nM incubated for 24 hrs by western blot analysis; assay type: cell-based; settings: dose 10-500 nM; procedure, shortened: as §3
Target sequence in this assay (Q9UM73 19-1620 limits assumed): as the sequence (Q9UM73 19-1620 limits assumed) above

[15] = molecular target: T1, ALK tyrosine kinase receptor; assay: Inhibition of N-terminal GST tagged human ALK cytoplasmic domain (1058 to 1620 residues) expressed in Sf21 cells by mobility shift assay
Procedure, shortened: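 Wild-type ALK, kinase substrate and ATP at Km were combined with compound in kinase buffer and incubated 10 min at room temperature. Read-out was by mobility shift, and IC50 was derived by curve fitting.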
Target sequence in this assay (Q9UM73 whole entry, the tested form may be a part): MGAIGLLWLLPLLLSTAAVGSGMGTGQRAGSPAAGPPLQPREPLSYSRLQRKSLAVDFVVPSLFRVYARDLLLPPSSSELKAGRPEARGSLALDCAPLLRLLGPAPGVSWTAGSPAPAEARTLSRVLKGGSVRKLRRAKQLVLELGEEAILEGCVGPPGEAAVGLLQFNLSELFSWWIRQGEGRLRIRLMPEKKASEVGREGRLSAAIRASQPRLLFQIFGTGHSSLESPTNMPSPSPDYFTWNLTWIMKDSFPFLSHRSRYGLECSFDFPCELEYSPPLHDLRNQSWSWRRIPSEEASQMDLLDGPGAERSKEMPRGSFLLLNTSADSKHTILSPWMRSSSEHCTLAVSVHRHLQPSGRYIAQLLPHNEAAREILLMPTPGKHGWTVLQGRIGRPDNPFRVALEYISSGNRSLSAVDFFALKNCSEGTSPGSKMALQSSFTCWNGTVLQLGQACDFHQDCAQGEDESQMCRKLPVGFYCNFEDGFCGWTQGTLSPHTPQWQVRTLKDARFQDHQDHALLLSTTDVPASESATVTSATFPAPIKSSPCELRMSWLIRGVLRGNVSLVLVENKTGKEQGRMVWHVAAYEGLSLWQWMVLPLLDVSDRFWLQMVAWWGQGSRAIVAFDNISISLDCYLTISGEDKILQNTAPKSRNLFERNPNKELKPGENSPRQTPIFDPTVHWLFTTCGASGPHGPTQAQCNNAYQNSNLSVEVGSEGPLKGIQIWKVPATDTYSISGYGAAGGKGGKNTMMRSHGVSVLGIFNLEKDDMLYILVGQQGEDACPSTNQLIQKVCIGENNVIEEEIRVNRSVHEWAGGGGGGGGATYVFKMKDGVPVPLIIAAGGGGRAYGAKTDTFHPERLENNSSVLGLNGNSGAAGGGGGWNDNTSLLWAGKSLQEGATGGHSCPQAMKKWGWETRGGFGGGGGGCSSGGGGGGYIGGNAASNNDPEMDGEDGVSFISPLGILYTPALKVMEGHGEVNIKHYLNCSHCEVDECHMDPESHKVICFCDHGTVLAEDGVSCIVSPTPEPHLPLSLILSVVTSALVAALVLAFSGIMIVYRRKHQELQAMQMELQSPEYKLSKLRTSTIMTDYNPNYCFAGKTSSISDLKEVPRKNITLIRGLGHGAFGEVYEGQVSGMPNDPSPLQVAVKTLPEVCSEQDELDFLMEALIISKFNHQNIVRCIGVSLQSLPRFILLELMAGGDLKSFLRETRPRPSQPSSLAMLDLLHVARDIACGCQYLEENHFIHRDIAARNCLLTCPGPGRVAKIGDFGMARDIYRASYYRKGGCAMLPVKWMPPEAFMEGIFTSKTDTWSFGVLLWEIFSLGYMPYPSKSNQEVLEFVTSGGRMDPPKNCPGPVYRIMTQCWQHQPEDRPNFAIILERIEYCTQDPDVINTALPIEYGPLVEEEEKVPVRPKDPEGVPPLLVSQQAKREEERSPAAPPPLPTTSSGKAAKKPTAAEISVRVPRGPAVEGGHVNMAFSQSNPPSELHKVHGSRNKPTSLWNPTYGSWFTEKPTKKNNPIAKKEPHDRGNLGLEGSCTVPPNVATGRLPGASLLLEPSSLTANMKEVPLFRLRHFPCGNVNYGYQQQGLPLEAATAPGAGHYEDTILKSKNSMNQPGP

[16] = tested on: NCI-H3122; assay: Antitumor activity against human NCI-H3122 cells xenografted in Balb/c nude mouse assessed as tumor growth inhibition administered orally and measured every 3 days for 15 days by vernier caliper method; assay type: functional, cell-based; settings: time 15.0 day; procedure, shortened: as §1
[17] = Volume of distribution at steady state in Sprague-Dawley rat at 1 mg/kg, iv measured upto 24 hrs by LC-MS/MS analysis; assay type: ADME, organism-based; settings: in vivo, read-out: Vdss; procedure, shortened: as §2
[18] = molecular target: T1, ALK tyrosine kinase receptor; assay: Inhibition of ALK in human NCI-H3122 cells assessed as downregulation of AKT expression levels at 10 to 500 nM incubated for 24 hrs by western blot analysis; assay type: cell-based; settings: dose 10-500 nM; procedure, shortened: as §3
Target sequence in this assay (Q9UM73 19-1620 limits assumed): as the sequence (Q9UM73 19-1620 limits assumed) above

[19] = Toxicity in Balb/c mouse xenografted with human NCI-H3122 cells assessed as change in body weight at 10 to 50 mg/kg/day, po and measured every 3 days for 15 days; assay type: organism-based; settings: in vivo, 360 h, dose 10-50 mg/kg/day, time 15 day; procedure, shortened: as §1
[20] = molecular target: T1, ALK tyrosine kinase receptor; assay: Covalent inhibition of N-terminal GST tagged human ALK cytoplasmic domain (1058 to 1620 residues) expressed in Sf21 cells in presence of high ATP levels
Target sequence in this assay (Q9UM73 whole entry, the tested form may be a part): as the sequence (Q9UM73 whole entry, the tested form may be a part) above

[21] = tested on: NCI-H3122; assay: Antitumor activity against human NCI-H3122 cells xenografted in Balb/c nude mouse assessed as tumor growth inhibition at 20 mg/kg/day, po and measured 15 days post treatment by vernier caliper method relative to control; assay type: functional; settings: 360 h, time 15 day, read-out: TGI; procedure, shortened: as §1
[22] = Half life in Sprague-Dawley rat at 10 mg/kg, po measured upto 24 hrs by LC-MS/MS analysis; assay type: ADME, organism-based; settings: in vivo; procedure, shortened: as §2
[23] = molecular target: T1, ALK tyrosine kinase receptor; assay: Inhibition of ALK phosphorylation in human NCI-H3122 cells at 10 to 500 nM incubated for 24 hrs by western blot analysis; assay type: cell-based; settings: dose 10-500 nM; procedure, shortened: as §3
Target sequence in this assay (Q9UM73 19-1620 limits assumed): as the sequence (Q9UM73 19-1620 limits assumed) above

[24] = molecular target: T1, ALK tyrosine kinase receptor; assay: Inhibition of ALK in human NCI-H3122 cells assessed as decrease in STAT3 expression levels at 10 to 500 nM incubated for 24 hrs by western blot analysis; assay type: cell-based; settings: dose 10-500 nM; procedure, shortened: as §3
[25] = Binding affinity to L-cysteine assessed as molecular mass incubated for 8 hrs by LC-MS analysis
Procedure, shortened: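 L-cysteine incubated in water with a 5-fold molar excess of compound (or DMSO) for 8 h at 4 °C; reaction mixtures analysed by LC–MS on an ion trap mass spectrometer to detect adduct mass.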

[26] = tested on: NCI-H3122; assay: Antitumor activity against human NCI-H3122 cells xenografted in Balb/c nude mouse assessed as tumor growth inhibition at 50 mg/kg/day, po and measured 15 days post treatment by vernier caliper method relative to control; assay type: functional; settings: 360 h, time 15 day, read-out: TGI; procedure, shortened: as §1
[27] = tested on: ALK tyrosine kinase receptor (Homo sapiens), Q9UM73 [L1196M]; settings: Sf21, dose 200.0 nM, time 10.0 min
ALK tyrosine kinase receptor (Homo sapiens), Q9UM73 [L1196M], sequence (Q9UM73 whole entry L1196M, looked up): as the sequence (Q9UM73 whole entry, the tested form may be a part) above, with L1196M counted along it

Fibroblast growth factor receptor 2, sequence (P21802 whole entry): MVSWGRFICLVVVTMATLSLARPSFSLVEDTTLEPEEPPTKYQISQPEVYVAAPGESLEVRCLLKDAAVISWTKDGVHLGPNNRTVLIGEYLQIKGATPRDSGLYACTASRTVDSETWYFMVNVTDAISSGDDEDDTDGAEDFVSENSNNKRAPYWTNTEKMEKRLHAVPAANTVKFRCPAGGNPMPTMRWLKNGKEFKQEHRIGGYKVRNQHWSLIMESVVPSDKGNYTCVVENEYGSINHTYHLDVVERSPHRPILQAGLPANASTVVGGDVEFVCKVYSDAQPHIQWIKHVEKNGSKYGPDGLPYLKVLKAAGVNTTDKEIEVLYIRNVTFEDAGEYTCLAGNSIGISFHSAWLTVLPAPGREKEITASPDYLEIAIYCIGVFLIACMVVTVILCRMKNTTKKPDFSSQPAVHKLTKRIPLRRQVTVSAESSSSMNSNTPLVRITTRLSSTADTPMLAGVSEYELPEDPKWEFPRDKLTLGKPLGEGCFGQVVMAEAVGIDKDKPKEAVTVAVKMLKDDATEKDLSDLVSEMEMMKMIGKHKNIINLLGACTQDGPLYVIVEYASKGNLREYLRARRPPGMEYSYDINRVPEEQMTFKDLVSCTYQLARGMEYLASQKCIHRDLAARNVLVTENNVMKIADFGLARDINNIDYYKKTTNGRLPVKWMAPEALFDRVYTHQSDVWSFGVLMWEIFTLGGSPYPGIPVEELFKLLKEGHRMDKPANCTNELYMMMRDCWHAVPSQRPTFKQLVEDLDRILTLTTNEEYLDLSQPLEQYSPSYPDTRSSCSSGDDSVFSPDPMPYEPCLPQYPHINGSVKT

C=CC(=O)NCCCCNC(=O)CCN1CCC(c2cc(OC(C)C)c(Nc3ncc(Cl)c(Nc4ccccc4S(=O)(=O)C(C)C)n3)cc2C)CC1
inhibition [1]: Active
inhibition [2]: Active

C=CC(=O)NCCCNC(=O)CCN1CCC(c2cc(OC(C)C)c(Nc3ncc(Cl)c(Nc4ccccc4S(=O)(=O)C(C)C)n3)cc2C)CC1
inhibition [1]: Active
Activity [3]: Non-Toxic
inhibition [2]: Active
IC50 [4]: 1140 nM

C=CC(=O)NCCOCCOCCOCCNC(=O)CCN1CCC(c2cc(OC(C)C)c(Nc3ncc(Cl)c(Nc4ccccc4S(=O)(=O)C(C)C)n3)cc2C)CC1
inhibition [1]: Active
Activity [3]: Non-Toxic
inhibition [2]: Active
IC50 [4]: 610 nM

C=CC(=O)NCCOCCNC(=O)CCN1CCC(c2cc(OC(C)C)c(Nc3ncc(Cl)c(Nc4ccccc4S(=O)(=O)C(C)C)n3)cc2C)CC1
inhibition in vivo at 10 mg/kg/day [5]: 39.7%
bioavailability [6]: 12.1%
IC50 [7]: 875 nM
inhibition [1]: Active
inhibition [8]: Active
Cmax [9]: 157 ng/mL
IC50 [10]: > 1000 nM
AUC(0-inf) [11]: 859 ng·h/mL
clearance [12]: 17 mL/min/kg
Activity [3]: Non-Toxic
Tmax [13]: 2.67 h
inhibition [14]: Active
IC50 [15]: 0.5 nM
TGI [16]: Dose-dependent effect
inhibition [2]: Active
Vd [17]: 2.81 L/kg
inhibition [18]: Active
Activity [19]: Non-Toxic
IC50 [20]: 1.4 nM
inhibition in vivo at 20 mg/kg/day [21]: 49.7%
half-life [22]: 2.89 h
inhibition [23]: Active
inhibition [24]: Active
Activity [25]: 891 Da
IC50 [4]: 150 nM
inhibition in vivo at 50 mg/kg/day [26]: 62%
inhibition [27]: Active

CCC(=O)NCCOCCNC(=O)CCN1CCC(c2cc(OC(C)C)c(Nc3ncc(Cl)c(Nc4ccccc4S(=O)(=O)C(C)C)n3)cc2C)CC1
IC50 [15]: 13.2 nM

C=CC(=O)NCCOCCOCCNC(=O)CCN1CCC(c2cc(OC(C)C)c(Nc3ncc(Cl)c(Nc4ccccc4S(=O)(=O)C(C)C)n3)cc2C)CC1
inhibition [1]: Active
inhibition [2]: Active

Cc1cc(Nc2ncc(Cl)c(Nc3ccccc3S(=O)(=O)C(C)C)n2)c(OC(C)C)cc1C1CCNCC1 [CERITINIB]
inhibition in vivo at 20 mg/kg/day [21]: 34%
IC50 [4]: 1100 nM
inhibition [27]: Active

C=CC(=O)NCCCCCCCCNC(=O)CCN1CCC(c2cc(OC(C)C)c(Nc3ncc(Cl)c(Nc4ccccc4S(=O)(=O)C(C)C)n3)cc2C)CC1
inhibition [1]: Active
Activity [3]: Non-Toxic
inhibition [2]: Active
IC50 [4]: 720 nM

C=CC(=O)NCCCCCCNC(=O)CCN1CCC(c2cc(OC(C)C)c(Nc3ncc(Cl)c(Nc4ccccc4S(=O)(=O)C(C)C)n3)cc2C)CC1
inhibition [1]: Active
Activity [3]: Non-Toxic
inhibition [2]: Active
IC50 [4]: 750 nM
